Measurements taken from publication PMC3437501 (European Journal of Pain (London, England), 2011).
“Also recorded” adds a separate entry of the source. Marks after values point to notes of the source that are not given here.

Columns and labels:
[1] = system: prostaglandin E2 (PGE2); test: Prostaglandin E2 in tissue exudate, plasma and CSF; type: in vivo, human
In short: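 Hip-arthroplasty patients dosed orally with 120 mg test compound or placebo on surgery day and next day. Drain exudate collected over 60 min before 4, 8, 12, 24, 26, 32, 48 h, centrifuged, supernatant frozen −30 °C. PGE2 in exudate and plasma by ELISA (LOQ 15 pg/mL). CSF PGE2 by solid-phase extraction LC-MS/MS with prostaglandin D2-d4 (LOQ 25–200 pg/mL). Partial AUCs by trapezoidal rule.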

[2] = cited from earlier work
[3] = system: interleukin 6 (IL6); test: Interleukin 6 in plasma, CSF and tissue exudate; type: in vivo, human
In short: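 Osteoarthritis patients (59–77 y) undergoing hip arthroplasty under spinal bupivacaine, given oral test compound 120 mg or placebo at 6:30 a.m. on surgery day and next day. Plasma and CSF sampled predose and 1.5–48 h; drain exudate collected over 60 min before 4–48 h, centrifuged, frozen −30 °C. IL6 by ELISA (LOQ 7.8 pg/mL); partial AUCs by linear trapezoidal rule.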

[4] = Safety: adverse events and blood loss during surgery; type: in vivo, human
[5] = Patient ratings of post-operative pain, satisfaction and sleep disturbance; type: in vivo, human; conditions: first 24 h; interaction p = 0.036
In short: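 Patients dosed orally with 120 mg test compound or placebo on surgery day and next day, double-blind. Global pain and operated-hip pain at rest and passive movement rated on 11-point scale (0 = no pain, 10 = worst) at 4, 8, 12, 24, 26, 32, 48 h. Satisfaction with analgesia on numeric rating scale; sleep disturbance (0–10) at 24, 48, 72 h.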

[6] = Post-operative consumption of intrathecal bupivacaine and piritramide; type: in vivo, human
In short: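 After spinal bupivacaine 0.5% via lumbar intrathecal catheter, 0.01% bupivacaine infused intrathecally at 4–6 mL/h plus patient-controlled boluses up to 1 mL every 10 min, 4-h lockout 40 mL. Breakthrough pain: piritramide i.v. up to 5 mg (s.c. up to 15 mg). Total consumption, requests, delivered boluses and request times recorded. Patient lacking catheter excluded.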

[7] = Pharmacokinetics of etoricoxib in plasma, CSF and tissue exudate; type: in vivo, human; conditions: for Cmax / Tmax / Kp: human, 120 mg; for Kp: CSF/plasma
In short: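 Six hip-arthroplasty patients given oral 120 mg at 6:30 a.m. on surgery day and 24 h later. Blood and intrathecal-catheter CSF sampled predose and 1.5–48 h, first 1 mL CSF discarded; drain exudate collected hourly windows. LC-MS/MS with phenazone internal standard, LOQ 0.2 ng/mL, validated 0.2–200 ng/mL. AUC0–24 h by linear trapezoidal method; CSF/plasma ratio from AUCs, maximal ratio from individual concentrations.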

[8] = same dose; ref Fletcher et al., [1995]; cited from earlier work
[9] = tissue exudate, 12–24 h, mean, n = 6
[10] = tissue exudate, 24–36 h, mean, n = 6
[11] = tissue exudate, 36–47 h, mean, n = 6

## Cc1ccc(-c2ncc(Cl)cc2-c2ccc(S(C)(=O)=O)cc2)cn1 [Etoricoxib, etoricoxib]
[1]; plasma and CSF, both groups, differences not significant
  Concentrations of PGE2 in plasma and CSF: near or below the LOQ
[1]; preoperative administration
  PGE2 production in the surgical wound: complete blockade
[1]; tissue exudate (hip drain), 4–12 h, mean, n = 6
  PGE2 tissue exudate AUC (4–12 h): 40 ng·h/mL
[1]; [9]
  PGE2 tissue exudate AUC (12–24 h): 48 ng·h/mL
[1]; [10]
  PGE2 tissue exudate AUC (24–36 h): 29 ng·h/mL
[1]; [11]
  PGE2 tissue exudate AUC (36–47 h): 16 ng·h/mL
[1]; wound fluid, versus fast increase in placebo group, treatment p = 0.014
  PGE2 concentration in wound fluid: remained low throughout
[2]; ref Agrawal et al., [2003]
  Absorption, bioavailability and elimination: fast absorption, high bioavailability and slow elimination
[3]; CSF, 1.5–12 h, mean, n = 6
  IL6 cerebrospinal fluid (w/o R111) AUC (1.5–12 h): 340 pg·h/mL
[3]; CSF, 12–24 h, mean, n = 6
  IL6 cerebrospinal fluid (w/o R111) AUC (12–24 h): 660 pg·h/mL
[3]; CSF, 24–36 h, mean, n = 5
  IL6 cerebrospinal fluid (w/o R111) AUC (24–36 h): 575 pg·h/mL
[3]; CSF, 36–48 h, mean, n = 5
  IL6 cerebrospinal fluid (w/o R111) AUC (36–48 h): 436 pg·h/mL
[3]; plasma, 1.5–12 h, mean, n = 6
  IL6 plasma AUC (1.5–12 h): 435 pg·h/mL
[3]; plasma, 12–24 h, mean, n = 6
  IL6 plasma AUC (12–24 h): 596 pg·h/mL
[3]; plasma, 24–36 h, mean, n = 6
  IL6 plasma AUC (24–36 h): 598 pg·h/mL
[3]; plasma, 36–48 h, mean, n = 6
  IL6 plasma AUC (36–48 h): 409 pg·h/mL
[3]; plasma, time after surgery
  Time until plasma IL6 returned to preoperative levels: ≤ 20 h
[3]; tissue exudate, 4–12 h, mean, n = 6
  IL6 tissue exudate AUC (4–12 h): 479 ng·h/mL
[3]; [9]
  IL6 tissue exudate AUC (12–24 h): 1606 ng·h/mL
[3]; [10]
  IL6 tissue exudate AUC (24–36 h): 1200 ng·h/mL
[3]; [11]
  IL6 tissue exudate AUC (36–47 h): 861 ng·h/mL
[4]; 120 mg 2 h before surgery, mean (SD), n = 6
  Intra-OP BL (blood loss during surgery): 383 (98) mL
[4]; either treatment group
  Unwanted drug effects: not seen
[5]
  Post-operative analgesic satisfaction versus placebo: significantly higher
[6]; 2 to 48 h, main effect treatment p = 0.003
  Demand for piritramide versus placebo: significantly higher in the placebo group
[6]; only during the first 12 h post-operatively, main effect treatment p = 0.052
  On request local anaesthetic administration versus placebo: higher in the placebo group
[7]; CSF, po
  Cmax: 160 ng/mL
  Tmax: 1.5 h
[7]; oral, CSF/plasma ratio AUC 0–24 h, individual ratios, mean (range)
  Kp: 0.041
[7]; oral, Maximal CSF/plasma conc. ratio, individual maximal concentration ratio, mean (SD)
  Kp: 0.122
[7]; oral
  Tmax: < 2 h
[7]; plasma, po
  Cmax: 1880 ng/mL
  Tmax: 1.5 h
[7]; individual ratios, mean (range), subgroup n = 5
  CSF/plasma ratio AUC 0–48 h: 4.7 (2.8–8.1) ^b %
[7]; median (range)
  tmax for CSF/plasma conc. ratio: 1.75 (1.5–32) h

## Cc1ccc(-c2cc(C(F)(F)F)nn2-c2ccc(S(N)(=O)=O)cc2)cc1 [celecoxib]
[2]; oral, ref Brune et al., [2010]
  Absorption / bioavailability: absorbed slowly and to show variable (low) bioavailability; also recorded: slow and incomplete absorption

## O=C(c1ccccc1)c1ccc2n1CCC2C(=O)O (stereo not shown) [ketorolac]
[8]
  Pain relief with preoperative versus post-operative administration: significantly superior with preoperative administration
